Source: ChEMBL document CHEMBL4808218, “Structural and biophysical characterization of the Burkholderia pseudomallei IspF inhibitor L-tryptophan hydroxamate” (Bioorg Med Chem Lett, 2021)
Calls of active or inactive are those of the source. No cut-off for these calls is given here.

Legend:
[1] = biological target: T1, 2-C-methyl-D-erythritol 2,4-cyclodiphosphate synthase (Burkholderia pseudomallei (strain K96243), UniProt Q63T71); experiment: Binding affinity to Burkholderia pseudomallei IspF at pH 7.4 measured by isothermal titration calorimetry method; conditions: read-out: Kd(app)
T1 sequence (Q63T71 whole entry): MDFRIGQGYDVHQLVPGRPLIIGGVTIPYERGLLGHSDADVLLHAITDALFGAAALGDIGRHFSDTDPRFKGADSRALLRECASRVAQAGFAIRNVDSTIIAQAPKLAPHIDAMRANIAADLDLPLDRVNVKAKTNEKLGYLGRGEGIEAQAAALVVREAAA
Outline: (§1)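 ITC titration of BpIspF with ligand at 25 °C, run in buffer at pH 6.0, 7.4 or 8.0 as set by the line. Fits gave Kb, ΔG°, ΔH°, -TΔS° and stoichiometry. Ligand concentration was set from the tryptophan extinction coefficient. The pH 6.0/7.4 ratio compares the apparent Kd from these two runs.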

[2] = biological target: T2, 2-C-methyl-D-erythritol 2,4-cyclodiphosphate synthase (Burkholderia pseudomallei (strain K96243)) (UniProt Q63T71); experiment: Binding affinity to Burkholderia pseudomallei IspF assessed as change in free energy at pH 7.4 measured by isothermal titration calorimetry method; outline: as §1
T2 sequence (whole entry): T1 sequence (Q63T71 whole entry)

[3] = biological target: T2, 2-C-methyl-D-erythritol 2,4-cyclodiphosphate synthase (Burkholderia pseudomallei (strain K96243)); experiment: Binding affinity to Burkholderia pseudomallei IspF assessed as change in enthalpy at pH 7.4 measured by isothermal titration calorimetry method; outline: as §1
[4] = biological target: T2, 2-C-methyl-D-erythritol 2,4-cyclodiphosphate synthase (Burkholderia pseudomallei (strain K96243)); experiment: Binding affinity to Burkholderia pseudomallei IspF assessed as change in entropy at pH 7.4 measured by isothermal titration calorimetry method; outline: as §1
[5] = biological target: T2, 2-C-methyl-D-erythritol 2,4-cyclodiphosphate synthase (Burkholderia pseudomallei (strain K96243)); experiment: Binding affinity to Burkholderia pseudomallei IspF by STD NMR analysis
[6] = biological target: T2, 2-C-methyl-D-erythritol 2,4-cyclodiphosphate synthase (Burkholderia pseudomallei (strain K96243)); experiment: Binding affinity to Burkholderia pseudomallei IspF assessed as change in enthalpy at pH 8 measured by isothermal titration calorimetry method; outline: as §1
[7] = biological target: T2, 2-C-methyl-D-erythritol 2,4-cyclodiphosphate synthase (Burkholderia pseudomallei (strain K96243)); experiment: Binding affinity to Burkholderia pseudomallei IspF assessed as change in entropy at pH 6 measured by isothermal titration calorimetry method; outline: as §1
[8] = biological target: T2, 2-C-methyl-D-erythritol 2,4-cyclodiphosphate synthase (Burkholderia pseudomallei (strain K96243)); experiment: Binding affinity to Burkholderia pseudomallei IspF assessed as change in enthalpy at pH 6 measured by isothermal titration calorimetry method; outline: as §1
[9] = biological target: T3, 2-C-methyl-D-erythritol 2,4-cyclodiphosphate synthase (Escherichia coli (strain K12)) (UniProt P62617); experiment: Binding affinity to Escherichia coli IspF assessed as change in free energy at pH 7.4 measured by isothermal titration calorimetry method
T3 sequence (whole entry): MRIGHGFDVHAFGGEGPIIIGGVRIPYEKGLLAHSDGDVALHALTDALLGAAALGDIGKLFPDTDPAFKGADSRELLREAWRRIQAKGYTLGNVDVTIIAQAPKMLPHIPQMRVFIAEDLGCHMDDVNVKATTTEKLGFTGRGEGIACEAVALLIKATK

[10] = biological target: T1, 2-C-methyl-D-erythritol 2,4-cyclodiphosphate synthase; experiment: Binding affinity to Burkholderia pseudomallei IspF at pH 8 measured by isothermal titration calorimetry method; conditions: read-out: Kd(app); outline: as §1
[11] = biological target: T1, 2-C-methyl-D-erythritol 2,4-cyclodiphosphate synthase; experiment: Binding affinity to Burkholderia pseudomallei IspF at pH 6 measured by isothermal titration calorimetry method; conditions: read-out: Kd(app); outline: as §1
[12] = biological target: T2, 2-C-methyl-D-erythritol 2,4-cyclodiphosphate synthase (Burkholderia pseudomallei (strain K96243)); experiment: Binding affinity to Burkholderia pseudomallei IspF assessed as change in free energy at pH 8 measured by isothermal titration calorimetry method; outline: as §1
[13] = biological target: T2, 2-C-methyl-D-erythritol 2,4-cyclodiphosphate synthase (Burkholderia pseudomallei (strain K96243)); experiment: Ratio of apparent Kd for Burkholderia pseudomallei IspF at pH 6 to apparent Kd for Burkholderia pseudomallei IspF at pH 7.4; outline: as §1
[14] = biological target: T2, 2-C-methyl-D-erythritol 2,4-cyclodiphosphate synthase (Burkholderia pseudomallei (strain K96243)); experiment: Binding affinity to Burkholderia pseudomallei IspF assessed as change in entropy at pH 8 measured by isothermal titration calorimetry method; outline: as §1
[15] = biological target: T4, 2-C-methyl-D-erythritol 2,4-cyclodiphosphate synthase (Escherichia coli (strain K12), UniProt P62617); experiment: Binding affinity to Escherichia coli IspF at pH 7.4 measured by isothermal titration calorimetry method; conditions: read-out: Kd(app)
T4 sequence (P62617 whole entry): T3 sequence (whole entry)

[16] = biological target: T2, 2-C-methyl-D-erythritol 2,4-cyclodiphosphate synthase (Burkholderia pseudomallei (strain K96243)); experiment: Binding affinity to Burkholderia pseudomallei IspF assessed as change in free energy at pH 6 measured by isothermal titration calorimetry method; outline: as §1

Compound: N[C@@H](Cc1c[nH]c2ccccc12)C(=O)O [TRYPTOPHAN]
- Kd [1]: > 1000 µM

Compound: N[C@H](Cc1c[nH]c2ccccc12)C(=O)NO
- Kd [1]: 64 µM
- deltaG [2]: -5.7 kcal/mol
- deltaH [3]: -6.65 kcal/mol
- -TdeltaS [4]: 0.9 kcal/mol

Compound: N[C@H](Cc1c[nH]c2ccccc12)C(=O)O [D-TRYPTOPHAN]
- Kd [1]: > 1000 µM

Compound: CC(C)=CCC/C(C)=C/COP(=O)(O)OP(=O)(O)O
- Activity [5]: inactive

Compound: N[C@@H](Cc1c[nH]c2ccccc12)C(=O)NO
- Activity [5]: Active
- deltaH [6]: -8.3 kcal/mol
- Kd [1]: 36 µM
- -TdeltaS [7]: -5.2 kcal/mol
- deltaG [2]: -6.1 kcal/mol
- deltaH [8]: 1.1 kcal/mol
- deltaG [9]: -6.4 kcal/mol
- Kd [10]: 24 µM
- Kd [11]: 848 µM
- deltaG [12]: -6.29 kcal/mol
- Ratio [13]: 25
- -TdeltaS [14]: 2 kcal/mol
- Kd [15]: 22 µM
- deltaG [16]: -4.19 kcal/mol
